Laboratory results taken from ChEMBL document CHEMBL1123296, “Potential antiatherosclerotic agents. 5. An acyl-CoA:cholesterol O-acyltransferase inhibitor with hypocholesterolemic activity” (J Med Chem, 1986).
Values joined by “and” are separate entries in the source; they are usually repeats but may differ in a detail not shown here. Equal entries are not always repeated.

Columns and labels:
[1] = organism: Rattus norvegicus; assay: Effective concentration required to effect liver cholesterol concentrations in rat; type: functional
Outline: (§1)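 Rats fed diet with 1% cholesterol and 0.5% cholic acid, compound given in the diet at 1, 3 or 10 mg/kg per day. Read-outs were liver cholesterol (mg/g), serum cholesterol and serum triglycerides (mg/dL), each given as mean ± SEM. ED50 was derived from the dose response of liver cholesterol.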

[2] = organism: Rattus norvegicus; assay: Compound was evaluated for the effect on serum lipids in cholesterol-fed rats; type: functional; outline: as §1
[3] = test system: Rattus norvegicus; assay: (§2) Effect of serum lipids in cholesterol-fed rats Serum triglyceride at a dose of 1 mg/kg per day of the compound.; type: functional; outline: as §1
[4] = test system: Rattus norvegicus; assay: Effect of serum lipids in cholesterol-fed rats and Serum cholesterol at a dose of 1 mg/kg per day of the compound.; type: functional; outline: as §1
[5] = organism: Rattus norvegicus; assay: Effect of liver Cholesterol absorption in cholesterol-fed rats; type: functional; outline: as §1
[6] = test system: Rattus norvegicus; assay: as §2; type: functional; outline: as §1; remark: listed apart in the source
[7] = test system: Rattus norvegicus; assay: Compound was evaluated for the effect of serum lipids in cholesterol-fed rats Serum triglyceride at a dose of 10 mg/kg per day; type: functional; outline: as §1
[8] = target: T1, Sterol O-acyltransferase 1 (Homo sapiens, UniProt P35610); assay: In vitro inhibitory activity against acyl coenzyme A:cholesterol acyltransferase
T1 sequence (P35610 whole entry): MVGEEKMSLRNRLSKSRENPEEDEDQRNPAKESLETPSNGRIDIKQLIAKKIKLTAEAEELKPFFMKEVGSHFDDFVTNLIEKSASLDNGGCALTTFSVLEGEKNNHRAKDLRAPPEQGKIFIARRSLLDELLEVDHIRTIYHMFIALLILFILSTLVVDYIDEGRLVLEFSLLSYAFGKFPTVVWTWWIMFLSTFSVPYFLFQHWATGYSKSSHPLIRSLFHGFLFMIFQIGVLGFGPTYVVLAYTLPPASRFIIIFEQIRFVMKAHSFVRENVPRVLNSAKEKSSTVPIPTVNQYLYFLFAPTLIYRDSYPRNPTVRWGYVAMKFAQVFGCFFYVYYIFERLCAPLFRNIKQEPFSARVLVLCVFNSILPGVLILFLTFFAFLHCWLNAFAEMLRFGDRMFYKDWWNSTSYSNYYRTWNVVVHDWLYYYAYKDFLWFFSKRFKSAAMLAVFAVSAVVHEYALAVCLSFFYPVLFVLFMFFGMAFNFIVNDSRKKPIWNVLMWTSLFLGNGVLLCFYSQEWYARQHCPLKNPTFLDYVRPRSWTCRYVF

SMILES | ED50 [1] | Cholesterol [2] | Triglycerides [3] | Cholesterol [4] | Liver cholesterol [5] | Triglycerides [6] | Triglycerides [7] | IC50 [8]
CCCCCCCN(Cc1ccc(CC(C)(C)C)cc1)C(=O)Nc1ccc(F)cc1F [CL-277082] | 5.4 mg/kg | 84 mg/dL | 132 mg/dL | 211 mg/dL and 357 mg/dL | 15.6 mg/g | 121 mg/dL | 77 mg/dL | 
CC(=O)[C@H]1CC[C@H]2[C@@H]3CCC4=CC(=O)CC[C@]4(C)[C@H]3CC[C@]12C [PROGESTERONE] |  |  |  |  |  |  |  | 17 µM
